# Source: PubChem BioAssay
# Values without a mark were called inactive. Activity calls are given as the source filed them.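 Rule for the calls, unless noted: active = viability at or under a set limit in both replicates, limit being median viability minus 3 SD (cut at about 48% in these data, passing the limit was not always enough); inconclusive = at or under the limit in just one replicate; inactive = at or above the limit in both replicates.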
# Test: HUVEC growth inhibition – cell-based, human, primary screen (AID 575;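 active = viability at or below 30% in both replicate assays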;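 note: 100% = median of untreated cell wells with 0.1% DMSO on each plate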)
# Conditions: HUVEC proliferation, CellTiter-Glo luminescence, 72 h; at 10 µM; hits give low values
# Outline: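 Test system: HUVEC primary cells. Quantity: 1250 endothelial cells in each well. Dosing: single-point 10 µM, DMSO 0.1% final. Incubation: 72 h treatment at 37 °C. Measured by: CTG luminescence. Control set: DMSO cell controls and MePR drug controls. Plate: collagen-coated 384-well format.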
row,Compound,viability
1,COc1ccc2nc3oc(C(=O)NC4CCN(Cc5ccccc5)CC4)cc3cc2c1,57.5%
2,Cc1c(Cl)cccc1N1C(=O)c2ccccc2C1=O,99.5%
3,O=C(NC1CCCC1)C(c1ccco1)N(Cc1ccccc1)C(=O)c1csnn1 (stereo unspecified),76.4%
4,O=C(O)Cn1cc(C(=O)c2ccco2)c2ccccc21,105%
5,CC(C)(C)Cc1nc(-c2ccccn2)no1,88.4%
6,COCC(=O)N(Cc1ccc(OC)cc1)Cc1nc2ccccc2c(=O)[nH]1,83.6%
7,CCCN1C(=O)SC(CC(=O)Nc2ccc(Br)cc2)C1=O (stereo unspecified),77.7%
8,COc1cccc(C(=O)n2cnnc2N)c1OC,89.2%
9,O=C(Cn1c(=O)n(Cc2ccc3c(c2)OCO3)c(=O)c2ccccc21)N1CCCc2ccccc21,66.5%
10,CC(C)[C@H](NC(=O)NC1CCCC1)C(=O)O,87.9%
11,COc1ccc(-c2cc3n(n2)CCc2nc4ccccc4n2-3)cc1,87%
12,CCc1nc2scc(-c3ccccc3)c2c(=O)n1N,84%
13,O=S(=O)(Nc1cccc2ncccc12)c1cccs1,23.9% (active)
14,O=C(O)c1cccc(CN2C(=O)SC(Nc3ccccc3)C2=O)c1 (stereo unspecified),83%
15,Cc1nc2ccc(N3C(=O)CCC3=O)cc2[nH]1,97.6%
16,COCCn1nnnc1C(c1ccc(OC)cc1)N1CCN(c2ccccc2F)CC1 (stereo unspecified),107%

row,Compound,viability
1,O=S(=O)(c1ccc2nc(Cc3cccc(C(F)(F)F)c3)[nH]c2c1)N1CCOCC1,67.9%
2,Cc1nnc(SCC(=O)N(C(C)C)C(C)C)nc1C,95%
3,O=C(NC1CCCCC1)C1CC(O)CN1C(=O)OCc1ccccc1 (stereo unspecified),110%
4,CCOC(=O)c1ccc(CC2S/C(=C(\C#N)C(C)=O)NC2=O)cc1 (stereo unspecified),95.7%
5,COc1ccc(C2CC(=O)C(C=NCCN3CCOCC3)=C(O)C2)cc1 (stereo unspecified),85.7%
6,CN1C(=O)CCC1(O)c1ccccc1 (stereo unspecified),116%
7,O=c1[nH]c(/C(=N\O)c2ccccc2)no1,83.2%
8,COC(=O)C1=C(N)Oc2cc(C)[nH]c(=O)c2C1c1ccncc1 (stereo unspecified),94.4%
9,O=C(c1cc(S(=O)(=O)N2CCOCC2)ccc1F)N1CCCc2ccccc21,102%
10,CCc1nc(C)c(C#N)c2cc(OC)c(OC)cc12,77.8%
11,COc1ccc2c(c1OC)C(=O)N(c1ccc3c(c1)CCC3)C2=O,90.3%
12,COc1cc(CC(=O)NCc2ccc3c(c2)OCO3)cc(OC)c1OC,85.9%
13,COc1ccc(CCNC(=O)c2ccc(N3CCCC3=O)cc2)cc1OC,103%
14,COc1ccccc1NC(=O)c1ccc(COc2ccccc2OC)o1,87.6%
15,COc1ccc(NC(=O)CSC2=C(C#N)C(c3ccco3)C3=C(CCCC3=O)N2)c(OC)c1 (stereo unspecified),86.6%

# Test: H69AR cell proliferation blockers – human, duplicate replicates, primary screen (AID 580);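 note: 100% = mean luminescence of untreated wells and 0% = no signal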
# Conditions: H69AR lung tumor cells viability, ATP luminescence, 72 h; at 10 µM; hits give low values
row,Compound,viability
1,CCc1nnc(NC(=O)c2ccc(COc3ccc(C)cc3)o2)s1,106%
2,CC(C)Cn1c(CN2CCN(c3ccccc3F)CC2)nc2c1c(=O)[nH]c(=O)n2C,93%
3,O=C(CN(c1ccc(F)cc1)S(=O)(=O)c1ccc2c(c1)OCCO2)Nc1ccc2c(c1)OCO2,99.8%
4,CC1(C)Cc2noc(N)c2C(C)(C)N1O,95.6%
5,COC(=O)CCn1nnc(-c2cccs2)n1,103%
6,CCOc1ccc(N(C(C)=O)C2C=CS(=O)(=O)C2)cc1 (stereo unspecified),94.9%
7,CS(=O)(=O)N1CCCC(C(=O)NCCCN2CCC(Cc3ccccc3)CC2)C1 (stereo unspecified),103%
8,Cn1c(=O)cc(OCC(=O)NCCCN2CCN(c3cccc(Cl)c3)CC2)c2ccccc21,63.7%
9,CCC(C)NC(=O)c1ccccc1NC(=O)C(C)N(c1ccccc1)S(C)(=O)=O (stereo unspecified),94.5%
10,COc1ccc2nc3oc(C(=O)NC4CCN(Cc5ccccc5)CC4)cc3cc2c1,82.6%
11,Cc1c(Cl)cccc1N1C(=O)c2ccccc2C1=O,111%
12,O=C(NC1CCCC1)C(c1ccco1)N(Cc1ccccc1)C(=O)c1csnn1 (stereo unspecified),97.5%
13,O=C(O)Cn1cc(C(=O)c2ccco2)c2ccccc21,85.5%
14,CC(C)(C)Cc1nc(-c2ccccn2)no1,100%
15,COCC(=O)N(Cc1ccc(OC)cc1)Cc1nc2ccccc2c(=O)[nH]1,86.2%
16,CCCN1C(=O)SC(CC(=O)Nc2ccc(Br)cc2)C1=O (stereo unspecified),95.8%
17,COc1cccc(C(=O)n2cnnc2N)c1OC,89.9%
18,O=C(Cn1c(=O)n(Cc2ccc3c(c2)OCO3)c(=O)c2ccccc21)N1CCCc2ccccc21,82.2%
19,CC(C)[C@H](NC(=O)NC1CCCC1)C(=O)O,104%
20,COc1ccc(-c2cc3n(n2)CCc2nc4ccccc4n2-3)cc1,93.3%

row,Compound,viability
1,CCc1nc2scc(-c3ccccc3)c2c(=O)n1N,88.4%
2,O=S(=O)(Nc1cccc2ncccc12)c1cccs1,1.71% (active)
3,O=C(O)c1cccc(CN2C(=O)SC(Nc3ccccc3)C2=O)c1 (stereo unspecified),103%
4,Cc1nc2ccc(N3C(=O)CCC3=O)cc2[nH]1,103%
5,COCCn1nnnc1C(c1ccc(OC)cc1)N1CCN(c2ccccc2F)CC1 (stereo unspecified),89.7%
6,O=S(=O)(c1ccc2nc(Cc3cccc(C(F)(F)F)c3)[nH]c2c1)N1CCOCC1,82.9%
7,Cc1nnc(SCC(=O)N(C(C)C)C(C)C)nc1C,103%
8,O=C(NC1CCCCC1)C1CC(O)CN1C(=O)OCc1ccccc1 (stereo unspecified),93.4%
9,CCOC(=O)c1ccc(CC2S/C(=C(\C#N)C(C)=O)NC2=O)cc1 (stereo unspecified),89.6%
10,COc1ccc(C2CC(=O)C(C=NCCN3CCOCC3)=C(O)C2)cc1 (stereo unspecified),98.5%
11,CN1C(=O)CCC1(O)c1ccccc1 (stereo unspecified),92.3%
12,O=c1[nH]c(/C(=N\O)c2ccccc2)no1,73.2%
13,COC(=O)C1=C(N)Oc2cc(C)[nH]c(=O)c2C1c1ccncc1 (stereo unspecified),94.7%
14,O=C(c1cc(S(=O)(=O)N2CCOCC2)ccc1F)N1CCCc2ccccc21,90.9%
15,CCc1nc(C)c(C#N)c2cc(OC)c(OC)cc12,82.4%
16,COc1ccc2c(c1OC)C(=O)N(c1ccc3c(c1)CCC3)C2=O,107%
17,COc1cc(CC(=O)NCc2ccc3c(c2)OCO3)cc(OC)c1OC,95.8%
18,COc1ccc(CCNC(=O)c2ccc(N3CCCC3=O)cc2)cc1OC,92.1%
19,COc1ccccc1NC(=O)c1ccc(COc2ccccc2OC)o1,97.2%
20,COc1ccc(NC(=O)CSC2=C(C#N)C(c3ccco3)C3=C(CCCC3=O)N2)c(OC)c1 (stereo unspecified),73%
